Source: PubChem (several laboratories)
ERb coact inh: inhibitors of ERβ-SRC1 coactivator interaction, primary screen, biochemical, TR-FRET, ERβ LBD, SRC-1 peptide. inhibition, % at 25.6 µM. 86,000 compounds, 1.3% hits. AID 633, 2007. TR-FRET ER-beta LBD / SRC1-Cy5 peptide binding; receptor agonist-loaded with 1 µM estradiol. Estrogen receptor beta (Homo sapiens), Q92731;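 active = compounds whose percent inhibition of the receptor-coactivator binding signal exceeds about 50% in the single-dose screen, limit read from the data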;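 also: 0% = receptor plus peptide wells without compound and 100% = peptide-only wells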
Fibroblast inh: antiproliferative effect on LL 47 fibroblasts – human, LL 47 cells, CellTiter-Glo luminescence, primary screen; 85,000 compounds, 1.1% hits; AID 719, 2007; LL 47 human lung fibroblast viability, ATP luminescence; active compounds read low; viability, % at 10 µM;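 active = viability at or below 50% in the single dose screen; inactive = viability above 50%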;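 also: compound exposure lasted 72 h before the ATP readout; 100% = median luminescence of untreated cell-only wells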
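Signal: luminescent ATP detection, CellTiter-Glo; assay system: LL 47 human lung fibroblasts; input: 1,150 cells/well; incubation: overnight cell rest, 72 h compound treatment at 37 °C; measure: % viability versus median cells-only luminescence; medium: IMEM growth medium with 15% fetal bovine serum; dosing: compound addition at 0.1% DMSO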
HUVEC prolif 384: inhibitors of HUVEC proliferation, primary screen, cell-based, 384-well | CellTiter-Glo luminescence, 72 h; active compounds read low | viability, % at 10 µM (by protocol) | 86,000 compounds, 1.1% hits | AID 648, 2007;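 active = viability at or below 30%; inactive = viability above 30%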;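 also: 100% = median luminescence of DMSO-only cell control wells on each plate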
H69AR inhibit: proliferation blockers of H69AR lung cancer cells, primary screen, cell-based, human, 86K library | H69AR lung tumor viability, ATP luminescence, 72 h; active compounds read low | viability, % at 10 µM | 85,000 compounds, 6% hits | AID 598, 2007;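 active = viability at or below 40%; inactive = viability above 40%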;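 also: multidrug resistant small cell line overexpressing MRP-1 efflux transporter; 100% = mean luminescence of untreated control wells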
ERa coact inh: ERα–SRC-1 coactivator interaction inhibitors, primary screen, biochemical, TR-FRET, ERα LBD, estradiol-bound | Estrogen receptor (Homo sapiens), P03372 | TR-FRET ER-alpha LBD / SRC-1 peptide | inhibition, % at 25.6 µM | 86,000 compounds, 1.7% hits; in the data active = inhibition above about 50%;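 also: 0% = receptor plus peptide control and 100% = peptide only without receptor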
ERa coact pot: enhancers of ERα–SRC-1 coactivator binding, primary screen, biochemical, TR-FRET, ERα LBD, low estradiol; 86,000 compounds, 1.3% hits; Estrogen receptor (Homo sapiens), P03372; TR-FRET ERalpha-LBD/SRC-Cy5 coactivator binding, 2 h; 100 = basal binding, no effect; coactivator binding (% of control), % at 25.6 µM; AID 639, 2007; in the data active = activity above about 200%;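 also: binding measured in presence of low estradiol as agonist stimulus; 0% = peptide alone without receptor and 100% = receptor with peptide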
* hit, by the source's call; . = no result given; [ ] = remark or other dose. Only some compounds are listed: those with a hit (about 9.2% of all), similar ones and a draw of the others.

SMILES	ERb coact inh	Fibroblast inh	HUVEC prolif 384	H69AR inhibit	ERa coact inh	ERa coact pot
COc1cccc(OC)c1-c1nn2c(-c3ccco3)nnc2s1	29.5	87.3	75.1	57.1	38.0	125.9
CCCOc1ccc(-c2nc(C#N)c(N3CCN(CC)CC3)o2)cc1	-4.3	96.4	92.8	83.6	-9.3	92.8
COCc1cc(=O)n2c(-c3ccc(C)cc3)n[nH]c2n1	59.8*	89.9	99.8	74.2	44.9	55.2
CCOC(=O)c1c(NC(=O)c2ccc(-n3cnnn3)cc2)sc2c1CCCC2	8.5	.	36.3	2.1*	19.1	93.8
O=C(CSc1nc(Nc2ccccc2)nc(N2CCOCC2)n1)N1CCc2ccccc21	4.0	102.1	86.7	.	19.1	208.6*
CC(=O)Nc1ccc(NS(=O)(=O)c2cn(C)c(=O)n(C)c2=O)cc1	9.2	100.5	83.9	93.9	4.7	93.6
Cc1cc(C)c(NC(=O)CN2C(=O)NC3(CCCCC3)C2=O)c(Cl)c1	-5.6	88.5	81.4	28.7*	-11.4	117.3
